Test results taken from ChEMBL document CHEMBL1166005, “Discovery of tetrahydro-beta-carbolines as inhibitors of the mitotic kinesin KSP” (Bioorg Med Chem, 2010).

Tests used:
[1] = target: T1, Kinesin-like protein KIF11 (Homo sapiens, UniProt P52732); experiment: Inhibition of human Eg5 expressed in Escherichia coli assessed as microtubule-activated ATPase activity by spectrophotometry
T1 sequence (P52732 whole entry): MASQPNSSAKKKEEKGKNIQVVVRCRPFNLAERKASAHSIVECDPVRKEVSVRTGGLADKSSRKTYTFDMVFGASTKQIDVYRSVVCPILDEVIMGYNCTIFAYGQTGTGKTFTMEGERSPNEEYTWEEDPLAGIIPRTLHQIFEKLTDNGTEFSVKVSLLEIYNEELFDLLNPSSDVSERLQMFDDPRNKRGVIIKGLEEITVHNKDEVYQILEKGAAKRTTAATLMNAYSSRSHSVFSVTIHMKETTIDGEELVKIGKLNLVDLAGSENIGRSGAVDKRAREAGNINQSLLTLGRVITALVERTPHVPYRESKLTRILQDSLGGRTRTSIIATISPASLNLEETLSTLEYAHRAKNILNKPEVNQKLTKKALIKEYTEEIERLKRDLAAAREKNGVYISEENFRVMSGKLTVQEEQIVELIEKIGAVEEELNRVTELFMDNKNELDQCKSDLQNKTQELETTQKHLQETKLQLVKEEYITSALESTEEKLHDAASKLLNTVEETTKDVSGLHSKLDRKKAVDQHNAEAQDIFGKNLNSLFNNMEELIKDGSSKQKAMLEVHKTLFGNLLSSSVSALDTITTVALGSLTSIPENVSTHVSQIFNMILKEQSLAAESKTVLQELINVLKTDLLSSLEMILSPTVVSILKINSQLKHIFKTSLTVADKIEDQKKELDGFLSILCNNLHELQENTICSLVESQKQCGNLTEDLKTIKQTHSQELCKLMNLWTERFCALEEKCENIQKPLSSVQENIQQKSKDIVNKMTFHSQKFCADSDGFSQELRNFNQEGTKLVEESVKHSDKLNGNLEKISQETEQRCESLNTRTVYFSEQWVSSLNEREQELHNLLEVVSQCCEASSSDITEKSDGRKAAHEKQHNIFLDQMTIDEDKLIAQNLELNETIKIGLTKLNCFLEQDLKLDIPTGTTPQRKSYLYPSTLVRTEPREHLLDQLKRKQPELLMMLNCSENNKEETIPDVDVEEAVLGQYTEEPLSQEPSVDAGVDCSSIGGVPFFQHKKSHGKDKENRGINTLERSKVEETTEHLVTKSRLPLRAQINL
Procedure, shortened: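 Eg5 residues 2-386 expressed from pET28a in E. coli (0.5 mM IPTG, 20 h at 20 °C), purified on SP-Sepharose then Mono-Q, and dialyzed into PIPES pH 7.5 ATPase buffer. Assay contained 20 mM PIPES pH 7.5, 5.0 mM MgCl2, 1 mM EGTA, paclitaxel-stabilized MTs, ATP and 2% DMSO. Started with ATP, 37 °C for 30 min; Pi detected by malachite green with citrate stop, A610. No-enzyme and no-MT backgrounds subtracted; means of ≥3 experiments.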

A549 = experiment: Antiproliferative activity against human A549 cells after 48 hrs by SRB assay; conditions: A549, 48 h
HT-29 = experiment: Antiproliferative activity against human HT-29 cells after 48 hrs by SRB assay; conditions: HT-29, 48 h
PC-3 = experiment: Antiproliferative activity against human PC3 cells after 48 hrs by SRB assay; conditions: PC-3, 48 h
HepG2 = experiment: Antiproliferative activity against human HepG2 cells after 48 hrs by SRB assay; conditions: HepG2, 48 h
AGS = experiment: Antiproliferative activity against human AGS cells after 48 hrs by SRB assay

Compound `CC(N)C(=O)N1CCc2c([nH]c3ccc(Cl)cc23)C1c1cccc(O)c1` (stereo not given) has an IC50 [1] of 0.483 µM and an IC50 (A549) of 5.65 µM.
In the case of `Cc1ccc2[nH]c3c(c2c1)CCN(CCN)C3c1cccc(O)c1` (racemic), the IC50 [1] is reported as 0.237 µM and the IC50 (A549) is reported as 7.79 µM.
Compound `NCCC(=O)N1CCc2c([nH]c3c(Cl)cccc23)C1c1cccc(O)c1` (racemic) has an IC50 (HT-29) of 5.75 µM, an IC50 [1] of 0.04 µM and an IC50 (PC-3) of 1.28 µM. The IC50 (HepG2) was 7.47 µM, the IC50 (A549) was 0.94 µM and the IC50 (AGS) was 1.31 µM.
`NCCNC(=O)C1Cc2c([nH]c3ccccc23)C(c2cccc(O)c2)N1` (racemic) showed an IC50 [1] of 0.065 µM and an IC50 (A549) greater than 10 µM.
For `Cc1ccc2[nH]c3c(c2c1)CCN(C(=O)c1ccc(N)cc1)C3c1cccc(O)c1` (racemic), the IC50 (HT-29) was 7.47 µM, the IC50 [1] was 0.05 µM and the IC50 (PC-3) was greater than 10 µM. For the same compound, the IC50 (HepG2) was greater than 10 µM, the IC50 (A549) was 7.93 µM and the IC50 (AGS) was 8.86 µM.
With `Cc1ccc2[nH]c3c(c2c1)CCN(CCCN)C3c1cccc(O)c1` (racemic) the IC50 [1] was 0.083 µM and the IC50 (A549) was 6.86 µM.
`Cc1ccc2[nH]c3c(c2c1)CCN(CCCCN)C3c1cccc(O)c1` (racemic) showed an IC50 [1] of 0.454 µM and an IC50 (A549) of 9.19 µM.
Compound `NCCCN1CCc2c([nH]c3ccc(Cl)cc23)C1c1cccc(O)c1` (racemic) has an IC50 [1] of 0.204 µM and an IC50 (A549) of 6.73 µM.
For `NCCN1CCc2c([nH]c3ccc(Cl)cc23)C1c1cccc(O)c1` (racemic), the IC50 [1] was 0.007 µM and the IC50 (A549) was 8.7 µM.
`CCCC(=O)N1CCc2c([nH]c3ccc(Cl)cc23)C1c1c[nH]c2ccccc12` (racemic) showed an IC50 (HT-29) of 5.86 µM, an IC50 [1] of 0.163 µM and an IC50 (PC-3) of 7.29 µM. The IC50 (HepG2) was 7.64 µM, the IC50 (A549) was 9.11 µM and the IC50 (AGS) was 7.06 µM.
`Cc1ccc2[nH]c3c(c2c1)CCN(C)C3c1cccc(O)c1` (racemic) was tested, and the IC50 [1] was 0.462 µM and the IC50 (A549) was 8.73 µM.
With `Cc1ccc2[nH]c3c(c2c1)CCN(Cc1ccccc1)C3c1cccc(O)c1` (racemic) the IC50 [1] was 12.4 µM and the IC50 (A549) was 6.86 µM.
With `CCCC(=O)N1CCc2c([nH]c3ccc(C)cc23)C1c1c[nH]c2ccccc12` (racemic) the IC50 [1] was less than 0.001 µM and the IC50 (A549) was greater than 10 µM.
`CN1CCc2c([nH]c3ccc(Cl)cc23)C1c1cccc(O)c1` (racemic) was tested, and the IC50 (HT-29) was 7.4 µM, the IC50 [1] was 0.664 µM and the IC50 (PC-3) was greater than 10 µM. It also gave an IC50 (HepG2) greater than 10 µM, an IC50 (A549) of 1.38 µM and an IC50 (AGS) of 0.75 µM.
`CCCN1CCc2c([nH]c3ccc(Cl)cc23)C1c1cccc(O)c1` (racemic) showed an IC50 [1] of 0.169 µM and an IC50 (A549) of 1.55 µM.
`Oc1cccc(C2c3[nH]c4ccc(Cl)cc4c3CCN2Cc2ccccc2)c1` (racemic) showed an IC50 [1] of 0.71 µM and an IC50 (A549) of 5.7 µM.
`CCOC(=O)C1Cc2c([nH]c3ccccc23)C(c2cccc(O)c2)N1C(C)=O` (racemic) gave an IC50 [1] of 0.724 µM and an IC50 (A549) greater than 10 µM.
`CCOC(=O)C1Cc2c([nH]c3ccccc23)C(c2cccc(O)c2)N1C(=O)CC` (racemic) gave an IC50 [1] of 0.075 µM and an IC50 (A549) greater than 10 µM.
`CC(=O)N1CCc2c([nH]c3ccc(C)cc23)C1c1c[nH]c2ccccc12` (racemic) was tested, and the IC50 [1] was 0.051 µM and the IC50 (A549) was greater than 10 µM.
Compound `Nc1ccc(C(=O)N2CCc3c([nH]c4ccc(Cl)cc34)C2c2cccc(O)c2)cc1` (racemic) has an IC50 (HT-29) of 6.3 µM, an IC50 [1] of 0.076 µM and an IC50 (PC-3) of 7.3 µM. For the same compound, the IC50 (HepG2) was 8.52 µM, the IC50 (A549) was 6.66 µM and the IC50 (AGS) was 6.07 µM.
With `NCCC(=O)N1CCc2c([nH]c3ccc(Cl)cc23)C1c1c[nH]c2ccccc12` (racemic) the IC50 (HT-29) was 6.28 µM, the IC50 [1] was 0.043 µM and the IC50 (PC-3) was 1.55 µM. It also gave an IC50 (HepG2) greater than 10 µM, an IC50 (A549) of 1.79 µM and an IC50 (AGS) of 6.16 µM.
`CCCC(=O)N1C(C(=O)O)Cc2c([nH]c3ccccc23)C1c1cccc(O)c1` (racemic) was tested, and the IC50 [1] was 3.45 µM and the IC50 (A549) was greater than 10 µM.
For `Cc1ccc2[nH]c3c(c2c1)CCN(C(=O)C(C)C)C3c1c[nH]c2ccccc12` (racemic), the IC50 [1] was 0.216 µM and the IC50 (A549) was greater than 10 µM.
`CCCC(=O)N1C(C(=O)OCC)Cc2c([nH]c3ccccc23)C1c1cccc(O)c1` (racemic) was tested, and the IC50 [1] was 0.224 µM and the IC50 (A549) was greater than 10 µM.
`CCC(=O)N1C(C(=O)O)Cc2c([nH]c3ccccc23)C1c1cccc(O)c1` (racemic) showed an IC50 [1] of 0.118 µM and an IC50 (A549) greater than 10 µM.
`O=C(NCCO)C1Cc2c([nH]c3ccccc23)C(c2cccc(O)c2)N1` (racemic) gave an IC50 [1] of 0.29 µM and an IC50 (A549) greater than 10 µM.
Work on `NCCCCN1CCc2c([nH]c3ccc(Cl)cc23)C1c1cccc(O)c1` (racemic) yielded an IC50 [1] of 0.347 µM and an IC50 (A549) of 9.06 µM.
`CCOC(=O)C1Cc2c([nH]c3ccccc23)C(c2cccc(O)c2)N1C(=O)C(C)C` (racemic) showed an IC50 [1] of 0.38 µM and an IC50 (A549) greater than 10 µM.
`CC(C)Oc1cccc(C2c3[nH]c4ccc(Cl)cc4c3CCN2CCN)c1` (racemic) gave an IC50 (HT-29) of 7.44 µM, an IC50 (PC-3) greater than 10 µM and an IC50 (HepG2) greater than 10 µM. It also gave an IC50 (A549) of 8.7 µM and an IC50 (AGS) of 8.39 µM.
Work on `CC(=O)N1CCc2c([nH]c3ccc(Cl)cc23)C1c1c[nH]c2ccccc12` (racemic) yielded an IC50 [1] of 0.337 µM and an IC50 (A549) of 9.8 µM.
In the case of `CC(C)C(=O)N1CCc2c([nH]c3ccc(Cl)cc23)C1c1c[nH]c2ccccc12` (racemic), the IC50 [1] is reported as 1.7 µM and the IC50 (A549) is reported as 6.83 µM.
For `CCC(c1nc2cc(Cl)ccc2c(=O)n1Cc1ccccc1)N(CCCN(C)C)C(=O)c1ccc(Br)cc1` (stereo not given) [CK0106023], the IC50 (HT-29) was 3.33 µM, the IC50 [1] was 0.049 µM and the IC50 (PC-3) was greater than 10 µM. For the same compound, the IC50 (HepG2) was greater than 10 µM, the IC50 (A549) was 7.02 µM and the IC50 (AGS) was 5.1 µM.
